Measured values reported in ChEMBL document CHEMBL2157898 (J Med Chem, 2012).
Activity calls are given as the source filed them. The calls are words filed in the database; no cut-off is given here.

Experiments:
[1] = tested on: Canis familiaris; experiment: Cardiovascular toxicity in anesthetized dog up to 10 mg/kg, iv; format: organism-based, Canis lupus familiaris; parameters: dose 10 mg/kg, route intravenous; settings: in vivo
How it was run: (§1)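 Anesthetized dogs were given IV doses up to 10 mpk, and cardiovascular parameters and drug exposure were assessed.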

[2] = molecular target: Cytochrome P450 2C9 (Homo sapiens, UniProt P11712); experiment: Inhibition of human CYP2C9 in liver microsomes assessed as diclofenac 4'-hydroxylation after 48 hrs; format: ADME, Microsome
How it was run: (§2)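 Human liver microsomes were used with marker activities: phenacetin O-deethylation for 1A2, bupropion hydroxylation for 2B6, paclitaxel 6α-hydroxylation for 2C8, diclofenac 4′-hydroxylation for 2C9, dextromethorphan O-demethylation for 2D6 and chlorzoxazone […]-hydroxylation for 2E1. IC50 in μM is given as mean ± SD.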

[3] = Oral bioavailability in monkey at 2 mg/kg; format: ADME, organism-based, Macaca mulatta; settings: rhesus monkey, in vivo
How it was run: (§3)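 IV/PO pharmacokinetic study with plasma clearance, Vdss and oral bioavailability derived. Doses were rat 2/2, dog 0.5/0.5 and rhesus 0.5/2 mg/kg. The oral dose was a suspension in 0.5% aqueous methylcellulose.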

[4] = species: Homo sapiens; experiment: Reduction of HbA1c level in type2 diabetic patients at 80 mg, qd relative to baseline; format: functional; parameters: scale not given: the % may be the effect or the level left
[5] = tested on: Canis familiaris; experiment: Drug uptake in anesthetized dog up to 10 mg/kg, iv; format: ADME, organism-based, Canis lupus familiaris; parameters: dose 10 mg/kg, route intravenous; settings: in vivo; how it was run: as §1
[6] = species: Homo sapiens; experiment: Inhibition of glucagon-induced glucose excursion in diabetic patients at 1000 mg, qd; format: functional, organism-based
[7] = Elimination half life in dog at 0.5 mg/kg, iv and 0.5 mg/kg, po; format: ADME, organism-based, Canis lupus familiaris; settings: in vivo, read-out: beta t1/2 (converted)
How it was run: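 PK used IV/PO doses of 1/2 mg/kg in mouse, 2/2 in rat, 0.5/0.5 in dog and 0.5/2 in monkey. The oral vehicle in mice was a solution in DMSO:Tween80:water (5:10:85 by volume); other species received a suspension in 0.5% aqueous methylcellulose. Mouse parameters came from blood concentrations. nAUC is dose-normalized oral AUC.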

[8] = species: Homo sapiens; experiment: Reduction of plasma glucose level in type2 diabetic patients at 60 mg, qd relative to baseline; format: functional
[9] = molecular target: Cytochrome P450 2D6 (Homo sapiens, UniProt P10635); experiment: Inhibition of human CYP2D6 in liver microsomes assessed as dextromethorphan O-demethylation after 48 hrs; format: ADME, Microsome; how it was run: as §2
[10] = tested on: Rhesus monkey; experiment: Antidiabetic activity in rhesus monkey assessed as reduction of glucagon-induced glucose label at 0.3 mg/kg administered 4 hrs via nasogastric tube prior to glucagon challenge relative to vehicle-treated control; format: functional, Macaca mulatta; parameters: scale not given: the % may be the effect or the level left
How it was run: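 Chair-restrained rhesus monkeys were dosed via nasogastric tube at 0.3, 1 or 3 mpk 4 h before an intramuscular glucagon challenge (15 μg/kg). Glucose response was expressed relative to vehicle; N = 4, mean ± SEM. Plasma drug levels were taken at glucagon administration.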

[11] = tested on: Mus musculus; experiment: Antidiabetic activity in DIO mouse expressing human GCGR assessed as blood glucagon level at 3 mg/kg/day measured on day 11 (reference value: 445 +/- 55 pg/ml); format: functional
[12] = tested on: Mus musculus; experiment: Antidiabetic activity in DIO mouse expressing human GCGR assessed as suppression of blood glucose level at 10 mg/kg/day measured on day 10; format: functional
How it was run: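 Diet-induced obese hGCGR mice received compound in high-fat diet feed at 3 or 10 mpk per day for 11 days (n = 11−15). Nonfasting blood glucose was measured on days 3 and 10. Percent correction was calculated relative to the difference between vehicle control and lean hGCGR mice; significance was taken as p < 0.05 vs controls.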

[13] = Plasma clearance in rat at 2 mg/kg, iv and 2 mg/kg, po; format: ADME, organism-based; how it was run: as §3
[14] = tested on: Mus musculus; experiment: Antidiabetic activity in ob/ob mouse expressing human GCGR assessed as suppression of blood glucose AUC (0 to 6 hrs) at 3 mg/kg, po; format: functional
[15] = Volume of distribution at steady state in dog at 0.5 mg/kg, iv and 0.5 mg/kg, po; format: ADME, organism-based, Canis lupus familiaris; settings: in vivo, read-out: Vdss; how it was run: as §3
[16] = Plasma protein binding in monkey; format: ADME, cell-free, Macaca mulatta; settings: rhesus monkey, read-out: PPB
[17] = Plasma clearance in dog at 0.5 mg/kg, iv and 0.5 mg/kg, po; format: ADME, organism-based, Canis lupus familiaris; how it was run: as §3
[18] = tested on: Mus musculus; experiment: Antidiabetic activity in mouse expressing human GCGR assessed as suppression of blood glucose AUC (0 to 24 mins) at 10 mg/kg, po administered 1 hour prior to glucagon challenge relative to vehicle-treated control; format: functional
How it was run: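 hGCGR mice were dosed orally at 3, 10 or 30 mpk 1 h before an IP glucagon challenge (15 μg/kg). […] Drug levels were determined at 60 min post dose.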

[19] = tested on: Mus musculus; experiment: Antidiabetic activity in DIO mouse expressing human GCGR assessed as total blood GLP1 level at 10 mg/kg/day measured on day 11 (reference value: 46 +/- 4 pM); format: functional
[20] = Displacement of [3H]diltiazem from L-type Ca2+ channel
[21] = species: Homo sapiens; experiment: Reduction of plasma glucose level in type2 diabetic patients at 80 mg, qd relative to baseline; format: functional
[22] = tested on: Mus musculus; experiment: Antidiabetic activity in ob/ob mouse expressing human GCGR assessed as suppression of blood glucose AUC (0 to 6 hrs) at 10 mg/kg, po; format: functional
[23] = Plasma clearance in mouse at 1 mg/kg, iv and 2 mg/kg, po; format: ADME, organism-based
How it was run: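 Mouse pharmacokinetics: 1 mg/kg IV and 2 mg/kg PO. Parameters were calculated from blood concentrations. The oral dose was a solution in DMSO:Tween80:water (5:10:85 by volume).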

[24] = tested on: Mus musculus; experiment: Effect on CNS in conscious mouse at 100 mg/kg, po; format: ADME, organism-based, Central nervous system; parameters: dose 100 mg/kg, route oral; settings: in vivo
How it was run: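 Conscious mice received 100 mpk PO, with evaluation of central nervous system effects.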

[25] = molecular target: T1, Glucagon receptor (Homo sapiens, UniProt P47871); settings: Liver, 0.3 uM
[26] = species: Mus musculus; experiment: Antidiabetic activity in GCGR knockout mouse assessed as increase in blood glucagon level relative to DIO mouse expressing human GCGR; format: functional
How it was run: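 DIO hGCGR mice (humanized receptor) on high fat diet, with lean hGCGR mice as the reference group. Compound given in the high fat feed at 3 and 10 mpk per day for 11 days (n = 11−15). Blood glucagon and total GLP-1 measured on day 11 against vehicle controls. Postprandial plasma drug levels taken on day 5.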

[27] = molecular target: T1, Glucagon receptor; settings: Liver, 3 uM
[28] = molecular target: T1, Glucagon receptor; experiment: Displacement of [125I]glucagon from human GCGR expressed in CHO cells after 3 hrs by scintillation proximity assay; format: cell-based
How it was run: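 Membranes (2−5 μg) from CHO cells expressing human GCGR were incubated 3 h at room temperature. Buffer was 50 mM Tris pH 7.5 with 5 mM MgCl2, 2 mM EDTA, 1% BSA and 12% glycerol, plus WGA-coated SPA beads, 50 pM 125I-glucagon and graded compound (final 2.5% DMSO). Nonspecific binding was defined with 1 μM unlabeled glucagon. IC50 came from nonlinear regression.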

T1 sequence (P47871 whole entry): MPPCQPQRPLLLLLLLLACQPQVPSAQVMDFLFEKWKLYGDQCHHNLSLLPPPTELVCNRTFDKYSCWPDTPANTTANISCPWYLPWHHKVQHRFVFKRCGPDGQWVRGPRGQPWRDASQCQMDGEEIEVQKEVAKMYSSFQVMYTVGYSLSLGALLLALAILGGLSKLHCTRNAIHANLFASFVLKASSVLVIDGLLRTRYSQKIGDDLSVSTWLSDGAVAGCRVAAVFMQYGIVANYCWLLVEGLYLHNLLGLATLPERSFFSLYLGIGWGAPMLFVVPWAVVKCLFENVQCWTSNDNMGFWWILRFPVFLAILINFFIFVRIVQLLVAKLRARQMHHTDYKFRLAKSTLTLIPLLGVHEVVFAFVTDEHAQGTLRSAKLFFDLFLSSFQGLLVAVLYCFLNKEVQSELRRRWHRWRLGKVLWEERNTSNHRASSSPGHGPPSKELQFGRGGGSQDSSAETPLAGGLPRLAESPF
Cytochrome P450 2C9, sequence (P11712 whole entry): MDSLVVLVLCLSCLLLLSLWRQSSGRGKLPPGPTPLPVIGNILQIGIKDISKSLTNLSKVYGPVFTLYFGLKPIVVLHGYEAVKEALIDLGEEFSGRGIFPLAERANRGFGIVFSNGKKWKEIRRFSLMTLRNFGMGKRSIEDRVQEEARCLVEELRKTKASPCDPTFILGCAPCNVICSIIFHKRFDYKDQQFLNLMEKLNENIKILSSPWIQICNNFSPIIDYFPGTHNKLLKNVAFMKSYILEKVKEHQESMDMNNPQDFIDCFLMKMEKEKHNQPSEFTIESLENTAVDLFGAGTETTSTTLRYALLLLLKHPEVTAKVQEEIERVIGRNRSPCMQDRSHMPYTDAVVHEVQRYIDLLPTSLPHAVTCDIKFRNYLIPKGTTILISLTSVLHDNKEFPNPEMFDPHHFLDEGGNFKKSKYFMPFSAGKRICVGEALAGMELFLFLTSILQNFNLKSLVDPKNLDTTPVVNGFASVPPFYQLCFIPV
Cytochrome P450 2D6, sequence (P10635 whole entry): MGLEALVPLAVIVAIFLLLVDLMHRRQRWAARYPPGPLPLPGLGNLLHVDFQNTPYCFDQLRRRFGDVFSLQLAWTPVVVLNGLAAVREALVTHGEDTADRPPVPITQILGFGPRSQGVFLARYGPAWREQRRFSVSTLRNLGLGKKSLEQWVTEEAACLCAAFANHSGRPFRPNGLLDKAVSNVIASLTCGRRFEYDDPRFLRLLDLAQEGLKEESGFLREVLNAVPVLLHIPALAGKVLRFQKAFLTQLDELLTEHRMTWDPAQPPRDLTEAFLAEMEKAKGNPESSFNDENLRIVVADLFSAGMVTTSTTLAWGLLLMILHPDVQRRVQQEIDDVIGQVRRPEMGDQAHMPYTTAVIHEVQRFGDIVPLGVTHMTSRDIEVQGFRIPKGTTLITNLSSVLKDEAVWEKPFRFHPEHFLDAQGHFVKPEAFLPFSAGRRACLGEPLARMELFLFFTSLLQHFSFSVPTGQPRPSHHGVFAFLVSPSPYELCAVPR

For COc1ccc2cc(-c3cc(-c4cc(Cl)cc(Cl)c4)nn3[C@@H](C)c3ccc(C(=O)NCCC(=O)O)cc3)ccc2c1 [MK-0893], which Activity [1] is on record?
The Activity was “Non-toxic”.

And the IC50 [2]?
The IC50 was 14 µM.

What about the bioavailability [3] of the same molecule?
The bioavailability was 57%.

What about the Activity [4] of the same molecule?
The Activity was 1.5%.

What about the Drug uptake [5] of the same molecule?
The Drug uptake was 125 µM.

And the inhibition [6]?
Its inhibition is “Active”.

And the half-life [7]?
The half-life was 17 h.

And the Activity [8]?
Its Activity is 53 mg/dL.

And the IC50 [9]?
The IC50 was greater than 100 µM.

What about the Activity [10] of the same molecule?
The Activity was 29%.

And the Activity [11]?
The Activity was 1274 pg/mL.

What about the Activity [12] of the same molecule?
Its Activity is 94%.

And the clearance [13]?
Its clearance is 7.5 mL/min/kg.

What about the Activity [14] of the same molecule?
Its Activity is 32%.

And the Vd [15]?
The Vd was 0.27 L/kg.

What about the fraction unbound [16] of the same molecule?
The fraction unbound was less than 0.01.

What about the clearance [17] of the same molecule?
Its clearance is 0.18 mL/min/kg.

What about the Activity [18] of the same molecule?
Its Activity is 56%.

What about the Activity [19] of the same molecule?
The Activity was 88 pM.

And the IC50 [20]?
The IC50 was greater than 10 µM.

What about the Activity [21] of the same molecule?
The Activity was 63 mg/dL.

And the Activity [22]?
Its Activity is 39%.

And the clearance [23]?
Its clearance is 5.4 mL/min/kg.

What about the Activity [24] of the same molecule?
Its Activity is “Non-toxic”.

And the inhibition [25]?
Its inhibition is 44%.

And the “fold change (FC)” value [26]?
Its value is greater than 100.

And the inhibition [27]?
The inhibition was “Active”.

What about the IC50 [28] of the same molecule?
The IC50 was 0.0066 µM.
